Experimental data as given in ChEMBL document CHEMBL1153029, “In vitro and in vivo studies of 6,8-(diaryl)imidazo[1,2-a]pyrazin-3(7H)-ones as new antioxidants” (Bioorg Med Chem, 2009).

Tests used:
[1] = Antioxidant activity assessed as chemical oxidative degradation into 4-(5-amino-6-(4-(dimethylamino)phenyl)pyrazin-2-yl)phenol at 1000 uM after 19 hrs by HPLC; type: functional
In short: (§1)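 Aerobic oxidation of imidazopyrazinone (10^-3 M) with internal standard (5 × 10^-4 M) in 90:10:0.1 CH2Cl2/isopropanol/DEA. Sealed vial under white light at 23 °C for 19 h. Products quantified by HPLC against calibration curves, detection at 280 nm.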

Hamster = experiment: Antioxidant activity against microvascular damage in hamster model of cheek pouch submitted to ischemia/reperfusion assessed as inhibition of leaky sites at 3 mg/kg treated by gavage route 30 mins before anesthesia measured after 30 mins of reperfusion by FITC-dextran based microscopy; type: functional; conditions: Cricetinae, po
In short: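 Hamsters anesthetized, kept on a-chloralose (100 mg/kg) via the femoral vein, femoral artery cannulated for blood pressure, body temperature 37.5 °C. Compound at 3 mg/kg or solvent given by gavage in 0.2 ml, 3 animals per group. FITC-dextran (150,000 Da) given i.v. at 25 mg/100 g. Cuff ischemia of everted pouch. Leaky sites counted; % inhibition = [1 − mean treated/mean control] × 100.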

[2] = Antioxidant activity assessed as chemical oxidative degradation into 4-(5-aminopyrazin-2-yl)phenol at 80 uM by HPLC in presence of linoleic acid and azo-bis-isobutyronitrile; type: functional
[3] = Antioxidant activity assessed as chemical oxidative degradation into 4-(5-aminopyrazin-2-yl)phenol at 80 uM after 18 hrs by HPLC; type: functional
In short: (§2)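 Imidazopyrazinone mixed 1:1 with standard (8 × 10^-5 M) in 96:4 ACN–EtOH. Kept in the dark at 37 °C and sampled by HPLC hourly for 18 h.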

[4] = Antioxidant activity assessed as time required for chemical oxidative degradation of compound at 80 uM by HPLC in presence of azo-bis-isobutyronitrile; type: functional
[5] = Antioxidant activity assessed as time required for chemical oxidative degradation of compound at 80 uM by HPLC in presence of linoleic acid; type: functional
[6] = Antioxidant activity assessed as chemical oxidative degradation into benzoic acid at 80 uM by HPLC in presence of linoleic acid and azo-bis-isobutyronitrile; type: functional
[7] = Antioxidant activity assessed as chemical oxidative degradation into 4-(5-aminopyrazin-2-yl)phenol at 80 uM after 18 hrs by HPLC in presence of azo-bis-isobutyronitrile; type: functional
[8] = Antioxidant activity assessed as chemical oxidative degradation into N-(5-(4-hydroxyphenyl)pyrazin-2-yl)benzamide at 80 uM after 18 hrs by HPLC in presence of azo-bis-isobutyronitrile; type: functional
[9] = Antioxidant activity assessed as chemical oxidative degradation into 4-(5-aminopyrazin-2-yl)phenol at 80 uM by HPLC in presence of linoleic acid; type: functional
[10] = Antioxidant activity assessed as chemical oxidative degradation into N-(5-(4-hydroxyphenyl)pyrazin-2-yl)benzamide at 80 uM by HPLC in presence of linoleic acid; type: functional
[11] = Antioxidant activity assessed as chemical oxidative degradation into N-(5-(4-hydroxyphenyl)pyrazin-2-yl)benzamide at 80 uM after 18 hrs by HPLC; type: functional; in short: as §2
[12] = Antioxidant activity assessed as chemical oxidative degradation into N-(5-(4-hydroxyphenyl)pyrazin-2-yl)benzamide at 80 uM by HPLC in presence of linoleic acid and azo-bis-isobutyronitrile; type: functional
[13] = Antioxidant activity assessed as chemical oxidative degradation into benzoic acid at 80 uM by HPLC in presence of linoleic acid; type: functional
[14] = Stability at pH 7.4 at 80 uM during 1 day by HPLC in presence of linoleic acid and azo-bis-isobutyronitrile; type: physicochemical; conditions: buffer, pH 7.4, 24 h
[15] = Antioxidant activity assessed as chemical oxidative degradation into 1-(4-(3-amino-6-(4-hydroxyphenyl)pyrazin-2-yl)phenyl)ethanone at 1000 uM after 19 hrs by HPLC; type: functional; in short: as §1
[16] = Antioxidant activity assessed as chemical oxidative degradation into N-(5-(4-hydroxyphenyl)-3-(4-methoxyphenyl)pyrazin-2-yl)acetamide at 1000 uM after 19 hrs by HPLC; type: functional; in short: as §1
[17] = Antioxidant activity assessed as chemical oxidative degradation into N-(3-(4-(dimethylamino)phenyl)-5-(4-hydroxyphenyl)pyrazin-2-yl)acetamide at 1000 uM after 19 hrs by HPLC; type: functional; in short: as §1
[18] = Antioxidant activity assessed as chemical oxidative degradation into 4-(5-amino-6-phenylpyrazin-2-yl)phenol at 1000 uM after 19 hrs by HPLC; type: functional; in short: as §1
[19] = Chemical stability after 19 hrs; type: physicochemical; in short: as §1
[20] = Antioxidant activity assessed as chemical oxidative degradation into N-(5-(4-hydroxyphenyl)-3-phenylpyrazin-2-yl)acetamide at 1000 uM after 19 hrs by HPLC; type: functional; in short: as §1
[21] = Antioxidant activity assessed as chemical oxidative degradation into 4-(5-amino-6-(4-methoxyphenyl)pyrazin-2-yl)phenol at 1000 uM after 19 hrs by HPLC; type: functional; in short: as §1
[22] = Antioxidant activity assessed as chemical oxidative degradation into 4-(5-amino-6-(4-fluorophenyl)pyrazin-2-yl)phenol at 1000 uM after 19 hrs by HPLC; type: functional; in short: as §1
[23] = Antioxidant activity assessed as chemical oxidative degradation into 4,4'-(3-aminopyrazine-2,6-diyl)diphenol at 1000 uM after 19 hrs by HPLC; type: functional; in short: as §1
[24] = Antioxidant activity assessed as chemical oxidative degradation into N-(3-(4-acetylphenyl)-5-(4-hydroxyphenyl)pyrazin-2-yl)acetamide at 1000 uM after 19 hrs by HPLC; type: functional; in short: as §1
[25] = Antioxidant activity assessed as chemical oxidative degradation into N-(5-(4-hydroxyphenyl)-3-(4-(trifluoromethyl)phenyl)pyrazin-2-yl)acetamide at 1000 uM after 19 hrs by HPLC; type: functional; in short: as §1
[26] = Antioxidant activity assessed as chemical oxidative degradation into N-(3-(4-fluorophenyl)-5-(4-hydroxyphenyl)pyrazin-2-yl)acetamide at 1000 uM after 19 hrs by HPLC; type: functional; in short: as §1
[27] = Antioxidant activity assessed as chemical oxidative degradation into 4-(5-amino-6-(4-(trifluoromethyl)phenyl)pyrazin-2-yl)phenol at 1000 uM after 19 hrs by HPLC; type: functional; in short: as §1
[28] = Antioxidant activity assessed as chemical oxidative degradation into N-(3,5-bis(4-hydroxyphenyl)pyrazin-2-yl)acetamide at 1000 uM after 19 hrs by HPLC; type: functional; in short: as §1

CN(C)c1ccc(-c2nc(-c3ccc(O)cc3)cnc2N)cc1
Activity [1]: 68%
inhibition in vivo at 3 mg/kg (Hamster): 50%

Oc1ccc(-c2cn3c(O)c(-c4ccccc4)nc3cn2)cc1
Activity [2]: 40%
Activity [3]: 9%
Activity [4]: 5 h
Activity [5]: < 6 h
Activity [6]: 33%
Activity [7]: 44%
Activity [8]: 26%
Activity [9]: 30%
Activity [10]: 66%
Activity [11]: < 5%
Activity [12]: 57%
Activity [13]: 27%

O=C(O)c1ccccc1 [BENZOIC ACID]
Stability [14]: Stable

Cc1nc2c(-c3ccc(N(C)C)cc3)[nH]c(-c3ccc(O)cc3)cn-2c1=O
inhibition in vivo at 3 mg/kg (Hamster): 21%

Cc1nc2c(-c3ccc(O)cc3)[nH]c(-c3ccc(O)cc3)cn-2c1=O
inhibition in vivo at 3 mg/kg (Hamster): 40%

Cc1nc2c(-c3ccc(C(F)(F)F)cc3)[nH]c(-c3ccc(O)cc3)cn-2c1=O
inhibition in vivo at 3 mg/kg (Hamster): 17%

CC(=O)c1ccc(-c2nc(-c3ccc(O)cc3)cnc2N)cc1
Activity [15]: 67%

Cc1nc2c(-c3ccc(F)cc3)[nH]c(-c3ccc(O)cc3)cn-2c1=O
inhibition in vivo at 3 mg/kg (Hamster): 34%

O=C(Nc1cnc(-c2ccc(O)cc2)cn1)c1ccccc1
Stability [14]: Stable

COc1ccc(-c2nc(-c3ccc(O)cc3)cnc2NC(C)=O)cc1
Activity [16]: 21%

CC(=O)Nc1ncc(-c2ccc(O)cc2)nc1-c1ccc(N(C)C)cc1
Activity [17]: 18%

Nc1ncc(-c2ccc(O)cc2)nc1-c1ccccc1
inhibition in vivo at 3 mg/kg (Hamster): 18%
Activity [18]: 66%

COc1ccc(-c2[nH]c(-c3ccc(O)cc3)cn3c(=O)c(C)nc2-3)cc1
inhibition in vivo at 3 mg/kg (Hamster): 44%

CC(=O)Nc1ncc(-c2ccc(O)cc2)nc1-c1ccccc1
Stability [19]: Stable
Activity [20]: 15%

COc1ccc(-c2nc(-c3ccc(O)cc3)cnc2N)cc1
inhibition in vivo at 3 mg/kg (Hamster): 10%
Activity [21]: 71%

Nc1ncc(-c2ccc(O)cc2)nc1-c1ccc(F)cc1
Activity [22]: 76%
inhibition in vivo at 3 mg/kg (Hamster): 42%

COc1cc(C(C)=O)ccc1O [APOCYNIN]
inhibition in vivo at 3 mg/kg (Hamster): 40%

Nc1ncc(-c2ccc(O)cc2)nc1-c1ccc(O)cc1
Activity [23]: 77%
inhibition in vivo at 3 mg/kg (Hamster): 29%

CC(=O)Nc1ncc(-c2ccc(O)cc2)nc1-c1ccc(C(C)=O)cc1
Activity [24]: 22%

Cc1nc2c(-c3ccccc3)[nH]c(-c3ccc(O)cc3)cn-2c1=O
inhibition in vivo at 3 mg/kg (Hamster): 12%

CC(=O)Nc1ncc(-c2ccc(O)cc2)nc1-c1ccc(C(F)(F)F)cc1
Activity [25]: 16%

CC(=O)Nc1ncc(-c2ccc(O)cc2)nc1-c1ccc(F)cc1
Activity [26]: 17%

Nc1ncc(-c2ccc(O)cc2)nc1-c1ccc(C(F)(F)F)cc1
inhibition in vivo at 3 mg/kg (Hamster): 14%
Activity [27]: 78%

CC(=O)Nc1ncc(-c2ccc(O)cc2)nc1-c1ccc(O)cc1
Activity [28]: 16%
